Measurements: ChEMBL document CHEMBL1139340, “Synthesis, radiosynthesis, and biological evaluation of carbon-11 and fluorine-18 labeled reboxetine analogues: potential positron emission tomography radioligands for in vivo imaging of the norepinephrine transporter” (J Med Chem, 2009)

Assays:
Homo sapiens = species on record: Homo sapiens; test: Selectivity for human NET over human SERT
Summary of the method: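 Competition binding in stably transfected cells expressing human transporters: NET vs [3H]nisoxetine and SERT vs [3H]citalopram in HEK-293 cells; DAT vs [125I]RTI-55 in canine kidney cells. Ki as geometric mean of at least three experiments in triplicate; selectivity as ratio of SERT or DAT Ki to NET Ki.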

[1] = molecular target: Sodium-dependent dopamine transporter (Homo sapiens, UniProt Q01959); test: Displacement of [125I]RTI-55 from human DAT receptor expressed in canine kidney cells; type: cell-based
Summary of the method: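 Competition binding against [¹²⁵I]RTI-55 in canine kidney cells stably transfected with human DAT. Ki in nM, geometric mean ± SD of at least three separate experiments, each run in triplicate.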

Sequence of Sodium-dependent dopamine transporter (Q01959 whole entry): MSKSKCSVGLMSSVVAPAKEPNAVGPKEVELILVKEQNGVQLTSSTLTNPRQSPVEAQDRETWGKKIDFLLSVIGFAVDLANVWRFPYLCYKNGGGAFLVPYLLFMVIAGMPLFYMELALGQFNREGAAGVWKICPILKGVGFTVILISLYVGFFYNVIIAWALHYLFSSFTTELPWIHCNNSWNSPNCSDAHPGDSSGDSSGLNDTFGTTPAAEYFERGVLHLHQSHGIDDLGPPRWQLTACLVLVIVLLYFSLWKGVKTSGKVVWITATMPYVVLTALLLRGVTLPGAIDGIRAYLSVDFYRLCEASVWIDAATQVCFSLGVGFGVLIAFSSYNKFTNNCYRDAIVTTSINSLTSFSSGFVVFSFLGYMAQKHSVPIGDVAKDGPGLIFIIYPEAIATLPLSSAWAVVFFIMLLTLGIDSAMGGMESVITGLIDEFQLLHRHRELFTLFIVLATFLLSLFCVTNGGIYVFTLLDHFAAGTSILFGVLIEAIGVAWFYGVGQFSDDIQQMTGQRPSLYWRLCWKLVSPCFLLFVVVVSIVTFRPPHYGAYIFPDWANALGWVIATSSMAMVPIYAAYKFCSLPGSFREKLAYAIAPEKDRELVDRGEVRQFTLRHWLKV

COc1ccccc1O[C@@H](c1ccccc1)[C@@H]1CNCCO1
Ratio Ki (Homo sapiens): 195 | Ki [1]: > 2 µM
